ChEMBL document CHEMBL3813698, “Hydrophobic substituents increase the potency of salacinol, a potent α-glucosidase inhibitor from Ayurvedic traditional medicine 'Salacia'” (Bioorg Med Chem, 2016)

Legend:
[1] = target: T1, Sucrase-isomaltase, intestinal (Rattus norvegicus, UniProt P23739); assay: Inhibition of rat small intestinal sucrase using sucrose as substrate incubated for 30 mins by glucose-oxidase method
Procedure, shortened: (§1)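 Rat small-intestinal α-glucosidases in 0.1 M maleate buffer (pH 6.0). Test sample dissolved in DMSO, diluted with maleate buffer (10% DMSO in sample solution; 2.5% final). Substrate solution concentrations were maltose 74 mM (maltase), sucrose 74 mM (sucrase) and isomaltose 7.4 mM (isomaltase). Substrate, sample and enzyme were mixed at 37 °C for 30 min, stopped by 2 min boiling, and glucose read by glucose oxidase.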

Maltase-glucoamylase = Maltase-glucoamylase (Homo sapiens, UniProt O43451); assay: Inhibition of human small intestine microsomal maltase using maltose as substrate incubated for 30 mins by glucose-oxidase method
Procedure, shortened: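 Enzyme was human small-intestinal microsome in 0.1 M maleate buffer (pH 6.0), with maltose as substrate. Test sample was dissolved in DMSO and diluted in maleate buffer. Sample, substrate and enzyme were incubated at 37 °C for 30 min, stopped by boiling for 2 min, and glucose measured by the glucose-oxidase method.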

[2] = Inhibition of rat small intestinal maltase using maltose as substrate incubated for 30 mins by glucose-oxidase method; procedure, shortened: as §1
[3] = target: T1, Sucrase-isomaltase, intestinal; assay: Inhibition of rat small intestinal isomaltase using isomaltose as substrate incubated for 30 mins by glucose-oxidase method; procedure, shortened: as §1

T1 sequence (P23739 1-1013 limits assumed): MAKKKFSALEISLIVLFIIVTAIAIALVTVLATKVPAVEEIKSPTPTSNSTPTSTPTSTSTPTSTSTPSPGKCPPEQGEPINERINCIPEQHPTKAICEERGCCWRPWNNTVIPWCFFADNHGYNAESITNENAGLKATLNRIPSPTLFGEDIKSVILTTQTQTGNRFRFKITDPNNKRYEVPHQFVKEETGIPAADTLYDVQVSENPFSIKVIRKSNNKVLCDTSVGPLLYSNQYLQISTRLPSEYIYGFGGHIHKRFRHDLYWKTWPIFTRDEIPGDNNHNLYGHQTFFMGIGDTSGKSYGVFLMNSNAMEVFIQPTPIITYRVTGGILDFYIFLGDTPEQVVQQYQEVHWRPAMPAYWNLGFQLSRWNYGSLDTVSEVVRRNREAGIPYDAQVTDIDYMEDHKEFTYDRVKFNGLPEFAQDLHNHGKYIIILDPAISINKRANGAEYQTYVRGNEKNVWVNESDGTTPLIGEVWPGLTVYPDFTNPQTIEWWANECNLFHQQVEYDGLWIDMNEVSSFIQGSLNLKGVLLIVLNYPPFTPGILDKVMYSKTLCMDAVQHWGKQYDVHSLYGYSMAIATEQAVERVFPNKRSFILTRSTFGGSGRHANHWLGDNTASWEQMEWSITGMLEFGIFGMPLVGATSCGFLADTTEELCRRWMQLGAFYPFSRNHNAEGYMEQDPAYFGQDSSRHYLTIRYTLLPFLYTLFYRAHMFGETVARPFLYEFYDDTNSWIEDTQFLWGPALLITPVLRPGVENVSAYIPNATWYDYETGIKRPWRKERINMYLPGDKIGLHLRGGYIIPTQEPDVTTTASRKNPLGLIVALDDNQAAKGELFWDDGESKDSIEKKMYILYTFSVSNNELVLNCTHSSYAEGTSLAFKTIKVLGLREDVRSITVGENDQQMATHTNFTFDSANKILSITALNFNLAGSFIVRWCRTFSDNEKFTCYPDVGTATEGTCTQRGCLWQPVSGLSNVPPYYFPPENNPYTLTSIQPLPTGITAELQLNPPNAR
T1 sequence (P23739 1014-1841 limits assumed): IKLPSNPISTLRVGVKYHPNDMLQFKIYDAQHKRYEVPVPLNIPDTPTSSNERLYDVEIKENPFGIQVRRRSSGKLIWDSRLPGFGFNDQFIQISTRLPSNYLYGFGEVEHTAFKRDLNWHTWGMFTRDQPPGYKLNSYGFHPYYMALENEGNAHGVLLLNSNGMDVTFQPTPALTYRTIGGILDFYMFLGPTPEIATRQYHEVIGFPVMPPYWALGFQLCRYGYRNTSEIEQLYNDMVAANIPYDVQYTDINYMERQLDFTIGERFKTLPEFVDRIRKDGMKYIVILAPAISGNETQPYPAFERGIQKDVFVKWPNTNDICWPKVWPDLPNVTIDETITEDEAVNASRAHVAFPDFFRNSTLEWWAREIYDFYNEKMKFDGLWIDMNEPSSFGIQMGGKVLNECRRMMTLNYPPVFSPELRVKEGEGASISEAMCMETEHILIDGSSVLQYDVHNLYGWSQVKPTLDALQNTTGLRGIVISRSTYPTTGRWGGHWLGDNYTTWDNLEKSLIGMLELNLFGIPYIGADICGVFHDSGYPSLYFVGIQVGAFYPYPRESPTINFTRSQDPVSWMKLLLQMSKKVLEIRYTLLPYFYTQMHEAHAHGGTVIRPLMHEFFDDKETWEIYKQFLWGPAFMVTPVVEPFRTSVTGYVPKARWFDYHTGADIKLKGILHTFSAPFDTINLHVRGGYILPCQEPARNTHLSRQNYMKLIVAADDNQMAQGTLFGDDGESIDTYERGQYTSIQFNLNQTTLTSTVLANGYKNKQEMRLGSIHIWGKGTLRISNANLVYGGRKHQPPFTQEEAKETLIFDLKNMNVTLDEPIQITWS
Maltase-glucoamylase, sequence (O43451 whole entry): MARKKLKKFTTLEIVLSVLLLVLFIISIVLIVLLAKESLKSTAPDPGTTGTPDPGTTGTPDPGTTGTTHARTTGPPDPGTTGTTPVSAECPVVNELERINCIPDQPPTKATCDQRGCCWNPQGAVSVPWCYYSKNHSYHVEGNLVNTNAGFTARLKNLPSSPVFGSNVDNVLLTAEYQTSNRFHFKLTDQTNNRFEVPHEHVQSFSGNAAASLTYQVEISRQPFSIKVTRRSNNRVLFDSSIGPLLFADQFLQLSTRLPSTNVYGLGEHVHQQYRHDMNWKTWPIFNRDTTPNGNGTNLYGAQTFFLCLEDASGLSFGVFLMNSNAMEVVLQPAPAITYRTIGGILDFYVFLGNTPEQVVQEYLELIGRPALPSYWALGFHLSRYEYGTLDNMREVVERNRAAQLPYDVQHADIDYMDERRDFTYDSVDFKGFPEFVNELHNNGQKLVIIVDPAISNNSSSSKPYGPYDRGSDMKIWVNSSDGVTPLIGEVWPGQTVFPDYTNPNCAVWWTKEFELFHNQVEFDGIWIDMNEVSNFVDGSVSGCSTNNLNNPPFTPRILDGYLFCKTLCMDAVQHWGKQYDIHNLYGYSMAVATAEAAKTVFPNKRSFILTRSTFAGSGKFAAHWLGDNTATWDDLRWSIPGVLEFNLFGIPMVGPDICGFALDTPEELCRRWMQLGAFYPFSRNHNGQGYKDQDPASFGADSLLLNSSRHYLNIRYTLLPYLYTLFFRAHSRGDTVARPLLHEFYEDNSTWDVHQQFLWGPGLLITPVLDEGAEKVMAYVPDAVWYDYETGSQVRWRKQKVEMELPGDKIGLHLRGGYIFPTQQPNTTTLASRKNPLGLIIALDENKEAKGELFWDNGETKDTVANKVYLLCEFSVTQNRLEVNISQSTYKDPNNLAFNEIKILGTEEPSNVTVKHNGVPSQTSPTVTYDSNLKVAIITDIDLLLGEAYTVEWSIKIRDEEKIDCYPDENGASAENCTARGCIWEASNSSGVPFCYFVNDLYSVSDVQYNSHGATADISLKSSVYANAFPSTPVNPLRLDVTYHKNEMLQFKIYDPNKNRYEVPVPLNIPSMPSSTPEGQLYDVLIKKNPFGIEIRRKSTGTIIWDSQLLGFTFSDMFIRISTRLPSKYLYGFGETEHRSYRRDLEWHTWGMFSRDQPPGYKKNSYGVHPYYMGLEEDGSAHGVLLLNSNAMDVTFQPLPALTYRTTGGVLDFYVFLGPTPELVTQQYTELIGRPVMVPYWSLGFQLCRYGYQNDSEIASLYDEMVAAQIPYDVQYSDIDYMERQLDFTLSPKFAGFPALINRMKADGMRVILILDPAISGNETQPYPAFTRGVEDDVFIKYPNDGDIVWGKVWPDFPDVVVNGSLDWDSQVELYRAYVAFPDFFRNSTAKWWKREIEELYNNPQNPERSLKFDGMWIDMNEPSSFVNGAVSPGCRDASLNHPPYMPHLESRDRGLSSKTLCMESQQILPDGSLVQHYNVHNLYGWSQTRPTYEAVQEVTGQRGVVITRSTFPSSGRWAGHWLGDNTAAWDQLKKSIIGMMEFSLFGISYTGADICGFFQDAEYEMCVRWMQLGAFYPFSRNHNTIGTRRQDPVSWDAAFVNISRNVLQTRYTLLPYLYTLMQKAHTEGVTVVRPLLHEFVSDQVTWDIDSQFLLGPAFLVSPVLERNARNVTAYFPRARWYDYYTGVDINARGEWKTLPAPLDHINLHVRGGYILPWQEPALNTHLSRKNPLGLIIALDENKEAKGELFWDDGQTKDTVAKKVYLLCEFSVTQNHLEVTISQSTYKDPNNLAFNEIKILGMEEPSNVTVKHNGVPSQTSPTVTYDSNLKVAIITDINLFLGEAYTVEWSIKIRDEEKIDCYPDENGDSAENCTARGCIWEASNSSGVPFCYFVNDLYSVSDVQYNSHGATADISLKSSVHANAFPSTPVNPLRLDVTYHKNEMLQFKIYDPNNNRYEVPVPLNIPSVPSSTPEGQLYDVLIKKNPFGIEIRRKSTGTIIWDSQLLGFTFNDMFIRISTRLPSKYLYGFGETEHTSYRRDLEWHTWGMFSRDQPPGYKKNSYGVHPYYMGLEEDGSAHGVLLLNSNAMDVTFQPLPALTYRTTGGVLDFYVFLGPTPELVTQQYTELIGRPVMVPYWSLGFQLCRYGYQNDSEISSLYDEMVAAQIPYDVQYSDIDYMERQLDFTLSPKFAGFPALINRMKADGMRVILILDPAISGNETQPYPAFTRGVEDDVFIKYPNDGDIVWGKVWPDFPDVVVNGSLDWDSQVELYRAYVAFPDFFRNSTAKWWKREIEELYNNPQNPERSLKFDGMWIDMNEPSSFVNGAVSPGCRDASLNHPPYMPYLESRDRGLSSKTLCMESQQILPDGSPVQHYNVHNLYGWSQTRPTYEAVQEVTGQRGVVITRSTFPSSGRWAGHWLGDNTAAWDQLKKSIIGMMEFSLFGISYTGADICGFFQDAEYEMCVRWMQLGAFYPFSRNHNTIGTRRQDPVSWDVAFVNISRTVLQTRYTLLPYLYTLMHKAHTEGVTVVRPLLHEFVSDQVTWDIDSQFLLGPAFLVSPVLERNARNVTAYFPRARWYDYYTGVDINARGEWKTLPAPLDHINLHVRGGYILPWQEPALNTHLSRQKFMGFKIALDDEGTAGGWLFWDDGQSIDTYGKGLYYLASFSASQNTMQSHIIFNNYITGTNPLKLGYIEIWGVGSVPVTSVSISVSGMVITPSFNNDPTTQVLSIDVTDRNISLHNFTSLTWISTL

| Structure (SMILES) | IC50 [1] [nM] | IC50 (Maltase-glucoamylase) [nM] | IC50 [2] [nM] | IC50 [3] [nM] |
| --- | --- | --- | --- | --- |
| OC[C@@H]1[C@@H](O)[C@H](O)C[S+]1C[C@@H](O)[C@@H](O)CO (some centres undefined) | 1300 | 9000 | 8000 | 300 |
| CCCCCCCCCCCCCO[C@@H](CO)[C@H](O)C[S+]1C[C@@H](O)[C@H](O)[C@H]1CO (some centres undefined) | 1300 | 1100 | 1040 | 950 |
| CCCCCCCO[C@@H](CO)[C@H](O)C[S+]1C[C@@H](O)[C@H](O)[C@H]1CO (some centres undefined) | 240 | 640 | 800 | 250 |
| CC(C)CO[C@@H](CO)[C@H](O)C[S+]1C[C@@H](O)[C@H](O)[C@H]1CO (some centres undefined) | 90 | 690 | 790 | 340 |
| CC(C)(C)CO[C@@H](CO)[C@H](O)C[S+]1C[C@@H](O)[C@H](O)[C@H]1CO (some centres undefined) | 90 | 470 | 300 | 280 |
| OCCN1C[C@H](O)[C@@H](O)[C@H](O)[C@H]1CO [MIGLITOL] | – | – | 8200 | – |
| OCC(CO)N[C@H]1C[C@](O)(CO)[C@@H](O)[C@H](O)[C@H]1O [VOGLIBOSE] | – | 1300 | – | – |

More lines, in order of falling IC50 [1], values ahead:

| IC50 [1] [nM] | IC50 (Maltase-glucoamylase) [nM] | IC50 [2] [nM] | IC50 [3] [nM] | Structure (SMILES) |
| --- | --- | --- | --- | --- |
| 1600 | – | 5200 | 1300 | O=S(=O)([O-])O[C@@H](CO)[C@H](O)C[S+]1C[C@@H](O)[C@H](O)[C@H]1CO (some centres undefined) |
| 500 | 1500 | – | 470 | CCCCCO[C@@H](CO)[C@H](O)C[S+]1C[C@@H](O)[C@H](O)[C@H]1CO (some centres undefined) |
| 460 | 2000 | 5300 | 390 | CO[C@@H](CO)[C@H](O)C[S+]1C[C@@H](O)[C@H](O)[C@H]1CO (some centres undefined) |
| 120 | 960 | – | 270 | CCO[C@@H](CO)[C@H](O)C[S+]1C[C@@H](O)[C@H](O)[C@H]1CO (some centres undefined) |
| 42 | 150 | 130 | 210 | O=[N+]([O-])c1ccccc1CO[C@@H](CO)[C@H](O)C[S@@+]1C[C@@H](O)[C@H](O)[C@H]1CO |
